What was measured:
[1] = system: Leishmania braziliensis; assay: Antileishmanial activity against Leishmania braziliensis MHOM/BR/95/IOCL-2033 promastigotes after 24 hrs; type: functional, organism-based
Summary of the method: (§1)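 Promastigotes grown in Schneider's Drosophila medium with 20% (v/v) heat-inactivated FCS, harvested late-log; log-phase cells at 4.0 × 10⁶ cells/mL in 96-well trays, 26 °C, 95% air/5% CO₂. Compounds in DMSO, 160–0.16 μg/mL, triplicate per concentration. Viability counted by Neubauer chamber after 24 h; IC50 = concentration inhibiting growth 50%. Pentamidine positive control.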

[2] = system: Leishmania guyanensis; assay: Antileishmanial activity against Leishmania guyanensis MHOM/BR/95/IOCL-2092 promastigotes after 24 hrs; type: functional, organism-based; summary of the method: as §1

Row | Structure (SMILES) | IC50 [1] | IC50 [2]
1 | COc1c(OC)c2c3c(nccc3c1OC)C(=O)c1ccccc1-2 [HOMOMOSCHATOLINE] | 321 µM | 104 µM
2 | O=C1c2ccccc2-c2c3c(cc4ccnc1c24)OCO3 [LIRIODENINE] | 58.5 µM | 21.5 µM
3 | N=C(N)c1ccc(OCCCCCOc2ccc(C(=N)N)cc2)cc1 [PENTAMIDINE] | 2.9 µM | 0.9 µM

Now from value to compound:

Row | IC50 [1] | IC50 [2] | Structure (SMILES)
4 | 253 µM | 438 µM | Nc1nccc(-c2nccc3c4ccccc4n(O)c23)n1
5 | 34.8 µM | > 613 µM | Nc1nccc(-c2nccc3c2[nH]c2ccccc23)n1 [ANNOMONTINE]
